In ChEMBL document CHEMBL4400518, “Synthesis, antimicrobial and cytotoxic activities, and molecular docking studies of N-arylsulfonylindoles containing an aminoguanidine, a semicarbazide, and a thiosemicarbazide moiety” (Eur J Med Chem, 2019):
≈ marks a conversion by molar mass, not a printed value.

Tests used:
[1] = Selectivity index, ratio of IC50 for HEK293T cells to MIC for Pseudomonas aeruginosa CMCC 27853; format: toxicity; conditions: human, read-out: Selectivity Index
Pseudomonas aeruginosa [2] = assay: Antibacterial activity against Pseudomonas aeruginosa CMCC 10104 measured after 24 hrs by ELISA; format: functional; conditions: CMCC 10104, 24 h
How it was run: (§1)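 Broth microdilution MIC. Mid-log bacteria in MHB or TSB diluted 1000-fold, inoculated at 10^5 CFU/mL. Compounds added from DMSO stocks; final DMSO at most 0.05%. Incubation 24 h at 37 °C. Growth read as absorbance at 630 nm. MIC taken as the lowest concentration giving complete growth inhibition. Three independent experiments.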

Staphylococcus aureus [3] = assay: Antibacterial activity against Staphylococcus aureus CMCC(B) 26003 measured after 24 hrs by ELISA; format: functional; conditions: CMCC(B) 26003, 24 h; how it was run: as §1
[4] = Selectivity index, ratio of IC50 for HEK293T cells to MIC for methicillin-resistant Staphylococcus aureus ATCC 43300; format: toxicity; conditions: human, read-out: Selectivity Index
[5] = Selectivity index, ratio of IC50 for HEK293T cells to MIC for multidrug-resistant Pseudomonas aeruginosa ATCC BAA-2111; format: toxicity; conditions: human, read-out: Selectivity Index
SGC-7901 = assay: Cytotoxicity against human SGC7901 cells measured after 48 hrs by CCK8 assay; format: functional, cell-based; conditions: SGC-7901, 48 h
How it was run: (§2)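 Cells kept in DMEM with 10% FBS and penicillin-streptomycin at 37 °C, 5% CO2. About 1×10^4 cells per well attached for 24 h, then exposed for 48 h to 0.3, 1, 3, 10, 30 and 100 µmol/L of compound, in triplicate wells. CCK-8 added for 3 h, OD read at 450 nm. IC50 is the concentration inhibiting growth by 50%.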

Escherichia coli [6] = assay: Antibacterial activity against Escherichia coli CMCC 25922 measured after 24 hrs by ELISA; format: functional; conditions: CMCC 25922, 24 h; how it was run: as §1
HEK-293T = assay: Cytotoxicity against HEK293T cells measured after 48 hrs by CCK8 assay; format: cell-based; conditions: Homo sapiens; how it was run: as §2
Escherichia coli [7] = assay: Antibacterial activity against multidrug-resistant Escherichia coli ATCC BAA-196 measured after 24 hrs by ELISA; format: functional; conditions: ATCC BAA-196, 24 h
How it was run: (§3)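 Broth serial dilution MIC. Mid-log bacteria in Mueller-Hinton or Tryptone Soya broth, diluted 1000-fold and inoculated at 10^5 CFU/mL. Compounds from DMSO stock, final DMSO ≤0.05%. Incubated 24 h at 37 °C; growth read as absorbance at 630 nm. MIC is the lowest concentration giving complete growth inhibition. Three independent experiments.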

Escherichia coli [8] = assay: Antibacterial activity against Escherichia coli CMCC 44568 measured after 24 hrs by ELISA; format: functional; conditions: CMCC 44568, 24 h; how it was run: as §1
[9] = Selectivity index, ratio of IC50 for HEK293T cells to MIC for Staphylococcus aureus CMCC 25923; format: toxicity; conditions: human, read-out: Selectivity Index
Staphylococcus aureus [10] = assay: Antibacterial activity against methicillin-resistant Staphylococcus aureus ATCC 33591 measured after 24 hrs by ELISA; format: functional; conditions: ATCC 33591, 24 h; how it was run: as §3
[11] = Cytotoxicity against human A590 cells measured after 48 hrs by CCK8 assay; format: functional, cell-based; how it was run: as §2
[12] = Selectivity index, ratio of IC50 for HEK293T cells to MIC for Escherichia coli CMCC 44568; format: toxicity; conditions: human, read-out: Selectivity Index
Streptococcus pneumoniae = assay: Antibacterial activity against Streptococcus pneumoniae CMCC 31968 measured after 24 hrs by ELISA; format: functional; conditions: CMCC 31968, 24 h
[13] = Selectivity index, ratio of IC50 for HEK293T cells to MIC for Pseudomonas aeruginosa CMCC 10104; format: toxicity; conditions: human, read-out: Selectivity Index
[14] = Selectivity index, ratio of IC50 for HEK293T cells to MIC for Streptococcus pyogenes CMCC 32067; format: toxicity; conditions: human, read-out: Selectivity Index
[15] = Selectivity index, ratio of IC50 for HEK293T cells to MIC for Staphylococcus aureus CMCC(B) 26003; format: toxicity; conditions: human, read-out: Selectivity Index
Pseudomonas aeruginosa [16] = assay: Antibacterial activity against Pseudomonas aeruginosa CMCC 27853 measured after 24 hrs by ELISA; format: functional; conditions: CMCC 27853, 24 h; how it was run: as §1
Enterococcus faecalis = assay: Antibacterial activity against Enterococcus faecalis CMCC 29212 measured after 24 hrs by ELISA; format: functional; conditions: CMCC 29212, 24 h; how it was run: as §1
Staphylococcus aureus [17] = assay: Antibacterial activity against Staphylococcus aureus CMCC 25923 measured after 24 hrs by ELISA; format: functional; conditions: CMCC 25923, 24 h; how it was run: as §1
[18] = Selectivity index, ratio of IC50 for HEK293T cells to MIC for Bacillus subtilis CMCC 63501; format: toxicity; conditions: human, read-out: Selectivity Index
[19] = Selectivity index, ratio of IC50 for HEK293T cells to MIC for methicillin-resistant Staphylococcus aureus ATCC 33591; format: toxicity; conditions: human, read-out: Selectivity Index
[20] = Selectivity index, ratio of IC50 for HEK293T cells to MIC for Streptococcus pneumoniae CMCC 31968; format: toxicity; conditions: human, read-out: Selectivity Index
Staphylococcus aureus [21] = assay: Antibacterial activity against methicillin-resistant Staphylococcus aureus ATCC 43300 measured after 24 hrs by ELISA; format: functional; conditions: ATCC 43300, 24 h; how it was run: as §3
Bacillus subtilis = assay: Antibacterial activity against Bacillus subtilis CMCC 63501 measured after 24 hrs by ELISA; format: functional; conditions: CMCC 63501, 24 h; how it was run: as §1
Streptococcus pyogenes = assay: Antibacterial activity against Streptococcus pyogenes CMCC 32067 measured after 24 hrs by ELISA; format: functional; conditions: CMCC 32067, 24 h; how it was run: as §1
[22] = Selectivity index, ratio of IC50 for HEK293T cells to MIC for Enterococcus faecalis CMCC 29212; format: toxicity; conditions: human, read-out: Selectivity Index
Pseudomonas aeruginosa [23] = assay: Antibacterial activity against multidrug-resistant Pseudomonas aeruginosa ATCC BAA-2111 measured after 24 hrs by ELISA; format: functional; conditions: ATCC BAA-2111, 24 h; how it was run: as §3
[24] = Selectivity index, ratio of IC50 for HEK293T cells to MIC for Escherichia coli CMCC 25922; format: toxicity; conditions: human, read-out: Selectivity Index
[25] = Selectivity index, ratio of IC50 for HEK293T cells to MIC for multidrug-resistant Escherichia coli ATCC BAA-196; format: toxicity; conditions: human, read-out: Selectivity Index

Structure (SMILES) | selectivity ratio [1] | MIC (Pseudomonas aeruginosa [2]) [µM] | MIC (Staphylococcus aureus [3]) [µM] | selectivity ratio [4] | selectivity ratio [5] | IC50 (SGC-7901) [µM] | MIC (Escherichia coli [6]) [µM] | IC50 (HEK-293T) [µM] | MIC (Escherichia coli [7]) [µM] | MIC (Escherichia coli [8]) [µM] | selectivity ratio [9] | MIC (Staphylococcus aureus [10]) [µM] | IC50 [11] [µM] | selectivity ratio [12] | MIC (Streptococcus pneumoniae) [µM] | MIC (Pseudomonas aeruginosa [16]) [µM] | MIC (Enterococcus faecalis) [µM] | MIC (Staphylococcus aureus [17]) [µM] | MIC (Bacillus subtilis) [µM] | MIC (Streptococcus pyogenes) [µM] | also measured
CC/C(=N/NC(=N)N)c1cn(S(=O)(=O)c2ccc(C)cc2)c2ccc(Br)cc12 | < 0.21 | > 278 | 4.34 (≈ 2.01 µg/mL) | 26.6 | < 0.83 | 3.92 | 34.7 (≈ 16 µg/mL) | 57.6 | 8.68 (≈ 4.01 µg/mL) | 4.34 (≈ 2.01 µg/mL) | 13.3 | 2.17 (≈ 1 µg/mL) | 2.33 | 13.3 | 1.08 (≈ 0.499 µg/mL) | > 278 | 4.34 (≈ 2.01 µg/mL) | 2.17 (≈ 1 µg/mL) | 2.17 (≈ 1 µg/mL) | 139 (≈ 64.2 µg/mL) | selectivity ratio [13]: < 0.21; selectivity ratio [14]: 0.42; selectivity ratio [15]: 13.3; selectivity ratio [18]: 26.6; selectivity ratio [19]: 26.6; selectivity ratio [20]: 53.4; MIC (Staphylococcus aureus [21]): 2.17 µM (≈ 1 µg/mL); selectivity ratio [22]: 13.3; MIC (Pseudomonas aeruginosa [23]): > 69.4 µM; selectivity ratio [24]: 1.66; selectivity ratio [25]: 6.64
C/C(=N/NC(=N)N)c1cn(S(=O)(=O)c2ccccc2)c2ccccc12 | – | 45.1 (≈ 16 µg/mL) | 22.5 (≈ 8.01 µg/mL) | – | – | – | 45.1 (≈ 16 µg/mL) | – | – | 11.3 (≈ 4.01 µg/mL) | – | – | – | – | 1.4 (≈ 0.498 µg/mL) | 90.1 (≈ 32 µg/mL) | 45.1 (≈ 16 µg/mL) | 22.5 (≈ 8.01 µg/mL) | 22.5 (≈ 8.01 µg/mL) | 22.5 (≈ 8.01 µg/mL) | –
N=C(N)N/N=C\c1cn(S(=O)(=O)c2ccccc2)c2ccc(Br)cc12 | < 0.23 | 9.55 (≈ 4.01 µg/mL) | 153 (≈ 64.2 µg/mL) | 30 | < 0.94 | 3.06 | 9.55 (≈ 4.01 µg/mL) | 71.6 | 2.39 (≈ 1 µg/mL) | 1.19 (≈ 0.5 µg/mL) | 30.2 | 2.39 (≈ 1 µg/mL) | 14.7 | 60.2 | > 305 | > 305 | 19.1 (≈ 8.02 µg/mL) | 2.37 (≈ 0.996 µg/mL) | 4.77 (≈ 2 µg/mL) | 305 (≈ 128 µg/mL) | selectivity ratio [13]: 7.5; selectivity ratio [14]: 0.23; selectivity ratio [15]: 0.47; selectivity ratio [18]: 15; selectivity ratio [19]: 30; selectivity ratio [20]: < 0.23; MIC (Staphylococcus aureus [21]): 2.39 µM (≈ 1 µg/mL); selectivity ratio [22]: 3.75; MIC (Pseudomonas aeruginosa [23]): > 76.4 µM; selectivity ratio [24]: 7.5; selectivity ratio [25]: 30
Cc1ccc(S(=O)(=O)n2cc(/C=N\NC(=N)N)c3ccccc32)cc1 | 1.92 | 11.3 (≈ 4.01 µg/mL) | 11.3 (≈ 4.01 µg/mL) | 30.7 | 7.67 | 2.12 | 11.3 (≈ 4.01 µg/mL) | 86.7 | 11.3 (≈ 4.01 µg/mL) | 11.3 (≈ 4.01 µg/mL) | 7.68 | 5.63 (≈ 2 µg/mL) | 12.2 | 7.68 | 2.82 (≈ 1 µg/mL) | 45.1 (≈ 16 µg/mL) | 45.1 (≈ 16 µg/mL) | 11.3 (≈ 4.01 µg/mL) | 5.64 (≈ 2 µg/mL) | > 361 | selectivity ratio [13]: 7.68; selectivity ratio [14]: < 0.24; selectivity ratio [15]: 7.68; selectivity ratio [18]: 15.4; selectivity ratio [19]: 15.4; selectivity ratio [20]: 30.7; MIC (Staphylococcus aureus [21]): 2.82 µM (≈ 1 µg/mL); selectivity ratio [22]: 1.92; MIC (Pseudomonas aeruginosa [23]): 11.3 µM (≈ 4.01 µg/mL); selectivity ratio [24]: 7.68; selectivity ratio [25]: 7.67
C/C(=N/NC(=N)N)c1cn(S(=O)(=O)c2ccc(C)cc2)c2ccccc12 | 0.15 | 10.8 (≈ 4 µg/mL) | 10.8 (≈ 4 µg/mL) | 9.78 | < 0.61 | 2.38 | 21.7 (≈ 8.01 µg/mL) | 53 | 10.8 (≈ 4 µg/mL) | 10.8 (≈ 4 µg/mL) | 9.78 | 5.42 (≈ 2 µg/mL) | 2.68 | 4.89 | 2.71 (≈ 1 µg/mL) | 347 (≈ 128 µg/mL) | 43.4 (≈ 16 µg/mL) | 5.42 (≈ 2 µg/mL) | 10.8 (≈ 4 µg/mL) | 21.7 (≈ 8.01 µg/mL) | selectivity ratio [13]: 4.89; selectivity ratio [14]: 2.44; selectivity ratio [15]: 4.89; selectivity ratio [18]: 4.89; selectivity ratio [19]: 9.78; selectivity ratio [20]: 19.6; MIC (Staphylococcus aureus [21]): 5.42 µM (≈ 2 µg/mL); selectivity ratio [22]: 1.22; MIC (Pseudomonas aeruginosa [23]): > 86.7 µM; selectivity ratio [24]: 2.44; selectivity ratio [25]: 4.89
